# aDG glyco act: activators of alpha-DG glycosylation, primary screen, uHTS, Pro5-aDG cells, AlphaScreen. alpha-DG glycosylation AlphaScreen (IIH6); 0% Pro5, 100% B10-LARGE cell signal. activation, % at 10 µM. 360,000 compounds, 0.22% hits. AID 624168, 2012;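 active = activation of at least 8% versus controls, or a plate z-score of at least 8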;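 also: Pro5 are CHO cells carrying HIG-tagged alpha-DG that lacks glycosylation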
# Rev-erbA mod: modulators of Rev-erb alpha DNA binding, primary screen, biochemical, FITC-DNA, fluorescence polarization, uHTS; Nuclear receptor subfamily 1 group D member 1 (Homo sapiens), P20393; Rev-erbα–FITC-DNA binding, 90 min; activity, % at 10 µM; 370,000 compounds, 0.79% hits; AID 1259318, 2017;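 active = activity above about 14%, limit read from the data; passing the limit was not always enough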;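 also: 0% = DMSO wells with 35 nM protein and 100% = DMSO wells with 750 nM protein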
# CSN deneddyl inh: inhibitors of CSN-mediated cullin deneddylation, primary screen, biochemical, fluorescence polarization, uHTS. AID 651999, 2013. inhibition, % at 12.5 µM. 360,000 compounds, 0.38% hits. Purified CSN, SCF-Nedd8-OG deneddylation;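 active = pattern-corrected inhibition above about 35%, with an unprinted fluorescence ratio check between 0.5 and 1.5, limit read from the data, passing the limit was not always enough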;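 also: 0% = enzyme with substrate and 100% = substrate without enzyme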
#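 assay system = purified human Csn5 enzyme expressed in HEK293T cells | amount = 0.24 nM enzyme | buffer or medium = Tris/NaCl/DTT buffer, pH 7.5 | reagent = 10 nM SCFSkp2-Nedd8OG | compound = one concentration, 12.5 µM, 0.25% DMSO | times = 90 min reaction at room temperature | signal = FP | read-out basis = % inhibition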
# HNF4A DNA FP: change in binding of human HNF4A to DNA, primary screen, biochemical, fluorescence polarization, FITC-DNA | Hepatocyte nuclear factor 4-alpha (Homo sapiens), P41235 | activity change, % at 10 µM | 1 h | 360,000 compounds, 0.3% hits; in the data active = activity change above about 30%, passing the limit was not always enough
# Target sequence (P41235 whole entry, looked up): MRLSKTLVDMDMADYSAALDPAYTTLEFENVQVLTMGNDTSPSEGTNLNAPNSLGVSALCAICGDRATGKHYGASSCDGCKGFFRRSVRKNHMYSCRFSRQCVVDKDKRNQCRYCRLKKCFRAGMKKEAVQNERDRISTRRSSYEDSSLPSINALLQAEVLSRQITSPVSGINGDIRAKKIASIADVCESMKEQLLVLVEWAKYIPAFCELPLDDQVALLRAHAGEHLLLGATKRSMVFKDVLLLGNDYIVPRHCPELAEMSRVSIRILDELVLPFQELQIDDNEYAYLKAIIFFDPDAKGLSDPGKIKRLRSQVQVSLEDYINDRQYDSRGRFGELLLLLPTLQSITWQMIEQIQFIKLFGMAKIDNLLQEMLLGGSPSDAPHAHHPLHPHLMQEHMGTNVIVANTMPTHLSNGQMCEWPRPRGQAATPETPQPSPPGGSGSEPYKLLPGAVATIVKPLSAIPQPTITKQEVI
# HNF4A confirm: change in HNF4A binding to DNA, retest, confirmation, biochemical, fluorescence polarization, FITC-DNA; shares compounds with HNF4A DNA FP; 210 compounds, 99% hits; 1 h; activity change, % at 12.5 µM; AID 1224897, 2016; call rule not given here
# Rev-erbA confirm: modulators of Rev-erb alpha DNA binding, confirmation, biochemical, FITC-DNA, fluorescence polarization, single point | shares compounds with Rev-erbA mod | 90 min | activation, % at 25 µM | 3,000 compounds, 61% hits;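 active = activation at or above a set limit, or at least 3 SD above the negative control mean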;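 also: 0% = 35 nM protein with DMSO and 100% = 750 nM protein high control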
# RORg counter: modulation of RORgamma DNA binding, dose response, counter-screen for Rev-erb alpha modulator project, biochemical, fluorescence polarization, FITC-DNA. shares compounds with Rev-erbA mod. purified RORgamma protein-FITC-DNA binding. IC50, µM. 910 compounds, 8% hits. AID 1259320, 2017;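 active = Compounds whose fitted half-maximal concentration for disrupting protein-DNA binding is below 10 micromolar; the record names Rev-erb in its text, so the target is in doubt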
# Active calls of the source: *; i = inactive; · = no result given. Sampled rows, rich in hits. Any-hit rate of the full collection: about 1.5%.
SMILES,aDG glyco act,Rev-erbA mod,CSN deneddyl inh,HNF4A DNA FP,Rev-erbA confirm,others
O=C(/C=C/c1c[nH]c2ccccc12)c1c(O)n(CCc2ccccc2)c(=O)[nH]c1=O,0,39*,-75,-96,3,
Cc1ccc(N=CN(C)C=Nc2ccc(C)cc2C)c(C)c1,·,16,·,·,·,
CCCCCCn1c(O)c(C=Nc2ccccc2N2CCOCC2)c(=O)[nH]c1=S,0,54*,3,74*,5,
Cc1cccc(C)c1-n1nnnc1C(c1cccc2ccccc12)N1CCC(n2c(=O)[nH]c3ccccc32)CC1 (configuration not stated),0,4,0,-3,·,
O=c1[nH]c(O)c(N=Nc2cc([N+](=O)[O-])ccc2O)c(=O)[nH]1,0,20*,0,1,7,
O=C1CN=C(c2ccccc2Cl)c2cc([N+](=O)[O-])ccc2N1,·,8,·,·,·,
C[C@H]1CC[C@@H]2[C@@H](C)[C@H]3[C@H](C[C@H]4[C@@H]5CC=C6C[C@@H](O[C@@H]7O[C@H](CO)[C@H](O)[C@H](O[C@@H]8O[C@H](CO)[C@@H](O)[C@H](O)[C@H]8O)[C@H]7O[C@@H]7O[C@@H](C)[C@H](O)[C@@H](O)[C@H]7O)CC[C@]6(C)[C@H]5CC[C@]34C)N2C1,0,-4,16,44*,·,HNF4A confirm=40*
CC1(C)C(C=C(Cl)Cl)C1C(=O)OC(C#N)c1cccc(Oc2ccccc2)c1 (configuration not stated),·,-7,·,·,·,
CCCCCCCn1c(=O)c(C(=O)Nc2cnccn2)c(O)c2ccccc21,1,48*,-2,0,43*,RORg counter=>40
CCCCn1c(O)c(/C=N/N2CCOCC2)c(=O)[nH]c1=S,0,3,2,4,·,
CN1C(=O)C(=Cc2ccc(Sc3ccccc3)o2)C(=O)N(C)C1=S,0,-4,18,0,·,
CN1C(=O)/C(=C\c2ccc(N3CCCCC3)o2)C(=O)NC1=S,0,110*,172,182,132*,RORg counter=i
CC(=O)[C@H]1CCC2C3CC[C@H]4C[C@H](O)CC[C@]4(C)C3C(=O)C[C@@]21C (some centres not stated),·,1,·,·,·,
COc1ccc(CCn2c(O)c(C=Nc3ccc(F)cc3)c(=O)[nH]c2=O)cc1OC,0,130*,8,2,69*,RORg counter=i
Cn1c(O)c(C=Nc2ccccc2)c(=O)n(C)c1=O,0,0,-5,1,·,
CN1C(=O)C(=Cc2ccc(N3CCOCC3)o2)C(=O)N(C)C1=S,0,39*,176,87*,44*,RORg counter=>40
CN[C@@H](C)[C@H](O)c1ccccc1,·,5,·,·,·,
N#Cc1ccccc1Cn1cc(C(=O)c2cccs2)c2ccccc21,2,25*,0,0,10,
CCOc1cc(C)cc2oc(=O)c3c(c12)CCCC3,0,27*,2,0,2,
CCOc1ccc(N2C(=O)NC(=O)/C(=C\c3ccc(N4CCCCC4)o3)C2=O)cc1,0,29*,138,181,33*,
COC(=O)C1=C(c2ccc(F)cc2F)C[C@@H]2CC[C@H]1N2C(=O)NCCCOC(C)C,0,19*,-6,3,0,
CCOC(=O)CC[C@@H]1CC[C@]2(CCCN(Cc3cccnc3)C2)O1,·,-1,·,·,·,
CCCCCn1c(=O)c(C(=O)Nc2ccccc2S(N)(=O)=O)c(O)c2ccccc21,2,43*,2,-2,18,
CN1C2C[C@H](OC(=O)[C@H](CO)c3ccccc3)CC1[C@@H](O)C2 (some centres not stated),·,2,·,·,·,
C[C@]12CC[C@H](OC3OC(O)C(O)C(O)C3O)C=C1CCC1C2CC[C@]2(C)[C@@H](c3ccc(=O)oc3)CC[C@]12O (some centres not stated),·,-4,·,·,·,
SMILES,aDG glyco act,Rev-erbA mod,CSN deneddyl inh,HNF4A DNA FP,Rev-erbA confirm,others
CC(C)=CC1C(C(=O)OC(C#N)c2cccc(Oc3ccccc3)c2)C1(C)C (configuration not stated),·,2,·,·,·,
CN1C(=O)/C(=C/c2ccc(N3CCCCCC3)o2)C(=O)NC1=S,0,·,154,158,·,
CN1/C(=C\C=C2C(=O)NC(=O)NC2=O)C(C)(C)c2ccccc21,0,20*,155,220,-1,
CCN1C[C@@]2(COC)C3[C@@H](OC)[C@H]4[C@@H]1[C@]3(C(OC)C[C@H]2O)C1C[C@@]2(O)[C@H](OC(=O)c3ccccc3)C1[C@]4(OC(C)=O)[C@@H](O)[C@@H]2OC (some centres not stated),·,-6,·,·,·,
C[C@@H]1O[C@@H](O[C@H]2C[C@@H](O)[C@]3(CO)C4C(CC[C@]3(O)C2)[C@@]2(O)CC[C@H](C3=CC(=O)OC3)[C@@]2(C)C[C@H]4O)[C@H](O)[C@H](O)[C@H]1O (some centres not stated),·,2,·,·,·,
COC(=O)c1cccc(N=Cc2c(O)n(Cc3ccc(F)cc3)c(=O)[nH]c2=O)c1,0,616*,-4,-1,22*,
